Test results published in ChEMBL document CHEMBL1152183, “Structure-activity relationships of 3-substituted N-benzhydryl-nortropane analogs as nociceptin receptor ligands for the treatment of cough” (Bioorg Med Chem Lett, 2008).

Key:
Nociceptin receptor [1] = biological target: T1, Nociceptin receptor (Homo sapiens, UniProt P41146); assay: Displacement of [125I][Tyr14]nociceptin FQ from human cloned nociceptin receptor expressed in CHO cells; assay type: cell-based
Method in brief: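 Competition binding on CHO cell membranes expressing cloned human nociceptin receptor, radioligand [125I][Tyr14]nociceptin FQ; Ki determined from dose–response curves.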

Mu-type opioid receptor = Mu-type opioid receptor (Homo sapiens, UniProt P35372); assay: Displacement of [3H]diprenorphine from human mu opioid receptor expressed in CHO cells; assay type: cell-based
Sequence of Mu-type opioid receptor (P35372 whole entry): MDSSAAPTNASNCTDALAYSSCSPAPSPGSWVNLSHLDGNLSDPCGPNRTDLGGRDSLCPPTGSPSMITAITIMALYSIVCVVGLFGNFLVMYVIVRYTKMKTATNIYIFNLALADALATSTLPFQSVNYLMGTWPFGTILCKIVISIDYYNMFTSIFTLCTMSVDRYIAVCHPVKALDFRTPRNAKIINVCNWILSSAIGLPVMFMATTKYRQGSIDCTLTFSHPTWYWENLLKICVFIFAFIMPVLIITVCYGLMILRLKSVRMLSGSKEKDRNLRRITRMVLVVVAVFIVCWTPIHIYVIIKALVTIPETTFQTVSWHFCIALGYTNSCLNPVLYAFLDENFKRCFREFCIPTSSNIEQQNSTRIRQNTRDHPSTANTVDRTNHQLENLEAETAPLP
Method in brief: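 CHO cell membranes expressing human opioid receptor; [3H]-diprenorphine as radioligand; Ki determined from dose–response curves.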

Homo sapiens [2] = organism: Homo sapiens; assay: Selectivity for human cloned nociceptin receptor over human delta opioid receptor
Homo sapiens [3] = organism: Homo sapiens; assay: Selectivity for human cloned nociceptin receptor over human kappa opioid receptor
Nociceptin receptor [4] = biological target: T1, Nociceptin receptor; assay: Agonist activity at human cloned nociceptin receptor expressed in CHO cells assessed as stimulation of [35S]GTPgammaS binding; assay type: functional, cell-based
Method in brief: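 Membranes from cells transfected with nociceptin receptor; agonism measured as enhancement of [35S]GTPγS binding in presence of GDP; EC50 derived.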

Nociceptin receptor [5] = biological target: T1, Nociceptin receptor; assay: Agonist activity at human cloned nociceptin receptor expressed in CHO cells assessed as stimulation of [35S]GTPgammaS binding at 10 uM; assay type: functional, cell-based
Cavia porcellus [6] = organism: Cavia porcellus; assay: Antitussive activity in guinea pig assessed as suppression of capsaicin-induced cough after 2 hrs; assay type: functional
Method in brief: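 Guinea pig capsaicin-induced cough model; oral dosing; cough suppression read 2 h after dosing relative to placebo; ED50 derived.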

Nociceptin receptor [7] = biological target: T1, Nociceptin receptor; assay: Agonist activity at human cloned nociceptin receptor expressed in CHO cells assessed as stimulation of [35S]GTPgammaS binding at 5.5 uM; assay type: functional, cell-based
Cavia porcellus [8] = assay: Antitussive activity in guinea pig assessed as suppression of capsaicin-induced cough at 0.3 mg/kg, po; assay type: functional
Homo sapiens [9] = organism: Homo sapiens; assay: Selectivity for human cloned nociceptin receptor over human mu opioid receptor

T1 sequence (P41146 whole entry): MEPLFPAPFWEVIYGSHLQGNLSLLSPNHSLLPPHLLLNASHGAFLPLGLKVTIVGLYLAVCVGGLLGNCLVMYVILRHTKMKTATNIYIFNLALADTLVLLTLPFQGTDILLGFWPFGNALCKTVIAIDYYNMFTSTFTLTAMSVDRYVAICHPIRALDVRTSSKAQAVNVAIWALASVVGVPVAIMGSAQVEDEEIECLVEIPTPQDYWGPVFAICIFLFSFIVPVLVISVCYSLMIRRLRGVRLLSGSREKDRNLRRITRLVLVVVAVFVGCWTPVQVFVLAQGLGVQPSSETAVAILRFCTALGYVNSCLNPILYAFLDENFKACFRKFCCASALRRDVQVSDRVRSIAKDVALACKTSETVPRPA

SMILES	Ki (Nociceptin receptor [1])	Ki (Mu-type opioid receptor)	further results
CNC[C@@]1(c2ccccc2)C[C@H]2CC[C@@H](C1)N2C(c1ccccc1Cl)c1ccccc1Cl	10 nM	566 nM	–
COC(=O)NC[C@@]1(c2ccccc2)C[C@H]2CC[C@@H](C1)N2C(c1ccccc1Cl)c1ccccc1Cl	20 nM	905 nM	–
COc1cccc([C@]2(CNC(C)=O)C[C@H]3CC[C@@H](C2)N3C(c2ccccc2Cl)c2ccccc2Cl)n1	4 nM	251 nM	–
NC[C@@]1(c2ncccc2CN2CCCCC2)C[C@H]2CC[C@@H](C1)N2C(c1ccccc1Cl)c1ccccc1Cl	245 nM	–	–
CC(=O)NC[C@@]1(Cc2ccccc2)C[C@H]2CC[C@@H](C1)N2C(c1ccccc1Cl)c1ccccc1Cl	12 nM	458 nM	fold change (FC) (Homo sapiens [2]): 300; fold change (FC) (Homo sapiens [3]): 34
CC(=O)NC[C@@]1(c2ccccc2)C[C@H]2CC[C@@H](C1)N2C(c1ccccc1Cl)c1ccccc1Cl	20 nM	777 nM	fold change (FC) (Homo sapiens [2]): 300; fold change (FC) (Homo sapiens [3]): 32; EC50 (Nociceptin receptor [4]): 269 nM; Activity (Nociceptin receptor [5]): 122%; ED50 (Cavia porcellus [6]): 0.19 mg/kg
CN(C)C[C@@]1(c2ccccc2)C[C@H]2CC[C@@H](C1)N2C(c1ccccc1Cl)c1ccccc1Cl	17 nM	1490 nM	fold change (FC) (Homo sapiens [2]): 300; fold change (FC) (Homo sapiens [3]): 31; EC50 (Nociceptin receptor [4]): 483 nM; Activity (Nociceptin receptor [7]): 104%; Activity (Cavia porcellus [8]): 36%
COc1ccc([C@]2(CNC(C)=O)C[C@H]3CC[C@@H](C2)N3C(c2ccccc2Cl)c2ccccc2Cl)cc1	118 nM	2410 nM	–
Cc1ccc2c(c1)[C@]1(CN2)C[C@H]2CC[C@@H](C1)N2C(c1ccccc1Cl)c1ccccc1Cl	74 nM	998 nM	–
Clc1ccccc1C(c1ccccc1Cl)N1[C@@H]2CC[C@H]1C[C@@](Cc1ccccc1)(CN1CCCC1)C2	116 nM	–	–
NC[C@@]1(c2ccccn2)C[C@H]2CC[C@@H](C1)N2C(c1ccccc1Cl)c1ccccc1Cl	7 nM	617 nM	fold change (FC) (Homo sapiens [9]): 75; fold change (FC) (Homo sapiens [2]): 300; fold change (FC) (Homo sapiens [3]): 35
Clc1ccccc1C(c1ccccc1Cl)N1[C@@H]2CC[C@H]1C[C@@]1(CNc3ccccc31)C2	50 nM	1200 nM	–
CC(=O)N(C)C[C@@]1(c2ccccc2)C[C@H]2CC[C@@H](C1)N2C(c1ccccc1Cl)c1ccccc1Cl	210 nM	2620 nM	fold change (FC) (Homo sapiens [9]): 13
COc1cccc([C@]2(CN)C[C@H]3CC[C@@H](C2)N3C(c2ccccc2Cl)c2ccccc2Cl)n1	11 nM	123 nM	fold change (FC) (Homo sapiens [2]): 300; fold change (FC) (Homo sapiens [3]): 36
CN(C)C[C@@]1(c2ccccn2)C[C@H]2CC[C@@H](C1)N2C(c1ccccc1Cl)c1ccccc1Cl	7 nM	785 nM	fold change (FC) (Homo sapiens [9]): 75; EC50 (Nociceptin receptor [4]): 156 nM
CC(=O)NC[C@@]1(C2CCCCN2)C[C@H]2CC[C@@H](C1)N2C(c1ccccc1Cl)c1ccccc1Cl (stereo not given in full)	27 nM	–	–
CC(=O)NC[C@@]1(c2cccnc2)C[C@H]2CC[C@@H](C1)N2C(c1ccccc1Cl)c1ccccc1Cl	35 nM	–	–
CC(=O)NC[C@@]1(c2ccc(N3CCCCC3)cn2)C[C@H]2CC[C@@H](C1)N2C(c1ccccc1Cl)c1ccccc1Cl	99 nM	–	–
Cc1cccnc1[C@]1(CN)C[C@H]2CC[C@@H](C1)N2C(c1ccccc1Cl)c1ccccc1Cl	50 nM	–	–
O=C1CCCN1C[C@@]1(Cc2ccccc2)C[C@H]2CC[C@@H](C1)N2C(c1ccccc1Cl)c1ccccc1Cl	336 nM	–	–
NC[C@@]1(c2cccc(F)n2)C[C@H]2CC[C@@H](C1)N2C(c1ccccc1Cl)c1ccccc1Cl	29 nM	–	–
CCNC[C@@]1(c2cccc(OC)n2)C[C@H]2CC[C@@H](C1)N2C(c1ccccc1Cl)c1ccccc1Cl	20 nM	442 nM	–

SMILES	Ki (Nociceptin receptor [1])	Ki (Mu-type opioid receptor)	further results
CC(=O)NC[C@@]1(c2ncccc2CN2CCCCC2)C[C@H]2CC[C@@H](C1)N2C(c1ccccc1Cl)c1ccccc1Cl	670 nM	758 nM	–
CC(=O)NC[C@@]1(c2ccccn2)C[C@H]2CC[C@@H](C1)N2C(c1ccccc1Cl)c1ccccc1Cl	5 nM	374 nM	fold change (FC) (Homo sapiens [9]): 75
CN(C)C[C@@]1(Cc2ccccc2)C[C@H]2CC[C@@H](C1)N2C(c1ccccc1Cl)c1ccccc1Cl	55 nM	–	–
CCNC[C@]1(Cc2ccccc2)C[C@H]2CC[C@@H](C1)N2C(c1ccccc1Cl)c1ccccc1Cl	39 nM	–	–
CCNC[C@@]1(c2ccccn2)C[C@H]2CC[C@@H](C1)N2C(c1ccccc1Cl)c1ccccc1Cl	6 nM	743 nM	fold change (FC) (Homo sapiens [9]): 75
NC[C@@]1(c2ccccc2)C[C@H]2CC[C@@H](C1)N2C(c1ccccc1Cl)c1ccccc1Cl	6 nM	674 nM	fold change (FC) (Homo sapiens [9]): 112; fold change (FC) (Homo sapiens [2]): 300; fold change (FC) (Homo sapiens [3]): 30
Fc1ccc2c(c1)[C@]1(CN2)C[C@H]2CC[C@@H](C1)N2C(c1ccccc1Cl)c1ccccc1Cl	39 nM	1710 nM	–
Clc1ccccc1C(c1ccccc1Cl)N1[C@@H]2CC[C@H]1C[C@](CN1CCCC1)(c1ccccc1)C2	70 nM	4170 nM	–
CC(=O)NC[C@@]1(c2ccc(Br)cn2)C[C@H]2CC[C@@H](C1)N2C(c1ccccc1Cl)c1ccccc1Cl	27 nM	752 nM	–
Fc1ccc(C[C@]2(CN3CCCC3)C[C@H]3CC[C@@H](C2)N3C(c2ccccc2Cl)c2ccccc2Cl)cc1	58 nM	–	–
CC(=O)NC[C@@]1(c2ncccc2C)C[C@H]2CC[C@@H](C1)N2C(c1ccccc1Cl)c1ccccc1Cl	173 nM	–	–
COc1ccc([C@]2(CNC(C)=O)C[C@H]3CC[C@@H](C2)N3C(c2ccccc2Cl)c2ccccc2Cl)nc1	62 nM	3450 nM	–
NC[C@@]1(C2CCCCN2)C[C@H]2CC[C@@H](C1)N2C(c1ccccc1Cl)c1ccccc1Cl (stereo not given in full)	17 nM	–	–
O=C1CCCN1C[C@@]1(c2ccccc2)C[C@H]2CC[C@@H](C1)N2C(c1ccccc1Cl)c1ccccc1Cl	68 nM	–	–
NC[C@@]1(Cc2ccccc2)C[C@H]2CC[C@@H](C1)N2C(c1ccccc1Cl)c1ccccc1Cl	11 nM	1340 nM	fold change (FC) (Homo sapiens [9]): 121; fold change (FC) (Homo sapiens [2]): 300; fold change (FC) (Homo sapiens [3]): 33
CN(C)C[C@@]1(c2cccc(F)n2)C[C@H]2CC[C@@H](C1)N2C(c1ccccc1Cl)c1ccccc1Cl	104 nM	3980 nM	–
CC(=O)NC[C@@]1(c2cccc(F)n2)C[C@H]2CC[C@@H](C1)N2C(c1ccccc1Cl)c1ccccc1Cl	24 nM	1280 nM	–
NC[C@@]1(c2cccnc2)C[C@H]2CC[C@@H](C1)N2C(c1ccccc1Cl)c1ccccc1Cl	82 nM	–	–
CC(=O)NC[C@@]1(c2ccc(F)cc2)C[C@H]2CC[C@@H](C1)N2C(c1ccccc1Cl)c1ccccc1Cl	31 nM	2110 nM	fold change (FC) (Homo sapiens [9]): 68
NC[C@@]1(Cc2ccc(F)cc2)C[C@H]2CC[C@@H](C1)N2C(c1ccccc1Cl)c1ccccc1Cl	34 nM	1410 nM	EC50 (Nociceptin receptor [4]): 124 nM; Activity (Nociceptin receptor [7]): 87%
CC(=O)NC[C@@]1(Cc2ccc(F)cc2)C[C@H]2CC[C@@H](C1)N2C(c1ccccc1Cl)c1ccccc1Cl	15 nM	782 nM	EC50 (Nociceptin receptor [4]): 129 nM; Activity (Nociceptin receptor [5]): 124%; Activity (Cavia porcellus [8]): 23%
